According to ChEMBL document CHEMBL1122231, “Synthesis, benzodiazepine receptor binding, and anticonvulsant activity of 2,3-dihydro-3-oxo-5H-pyrido[3,4-b][1,4]benzothiazine-4-carbonitriles” (J Med Chem, 1983):

What was measured:
[1] = biological target: GABA-A receptor; anion channel; test: Inhibition of binding of tritiated 3[H]diazepam radioligand to rat brain homogenates; type: tissue-based
In short: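 Rat brain membranes incubated with [3H]diazepam (final 4 μM) and six to eight concentrations of test drug, 30 °C for 10 min, then 4 °C for 20 min. Reactions were stopped by vacuum filtration through glass-fiber filters. Nonspecific binding was defined with 4 μM unlabeled diazepam. IC50 is the concentration giving 50% inhibition of [3H]diazepam binding to membranes.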

[2] = test system: Mus musculus; test: Inhibition of pentylenetetrazole (PTZ) induced convulsions in mice at 4 mg/kg after 30 min; 0/10; type: functional
[3] = test system: Mus musculus; test: Inhibition of pentylenetetrazole (PTZ) induced convulsions in mice at 64 mg/kg after 30 min; 0/10; type: functional
[4] = test system: Mus musculus; test: Inhibition of pentylenetetrazole (PTZ) induced convulsions in mice at 64 mg/kg after 60 min; 0/10; type: functional
[5] = test system: Mus musculus; test: Inhibition of pentylenetetrazole (PTZ) induced convulsions in mice at 64 mg/kg after 30 min; 5/10; type: functional
[6] = test system: Mus musculus; test: Inhibition of pentylenetetrazole (PTZ) induced convulsions in mice at 100 mg/kg after 60 min; 2/10; type: functional
[7] = test system: Mus musculus; test: Inhibition of pentylenetetrazole (PTZ) induced convulsions in mice at 64 mg/kg after 30 min; 1/10; type: functional
[8] = test system: Mus musculus; test: Inhibition of pentylenetetrazole (PTZ) induced convulsions in mice at 4 mg/kg after 30 min; type: functional; conditions: 0.5 h
[9] = test system: Mus musculus; test: Inhibition of pentylenetetrazole (PTZ) induced convulsions in mice at 10 mg/kg after 60 min; 0/10; type: functional
[10] = test system: Mus musculus; test: Inhibition of pentylenetetrazole (PTZ) induced convulsions in mice at 64 mg/kg after 30 min; 4/10; type: functional
[11] = test system: Mus musculus; test: Inhibition of pentylenetetrazole (PTZ) induced convulsions in mice at 64 mg/kg after 60 min; 1/10; type: functional
[12] = test system: Mus musculus; test: Minimum effective dose after intraperitoneal administration; type: functional; conditions: ip, read-out: MED
[13] = test system: Mus musculus; test: Inhibition of pentylenetetrazole (PTZ) induced convulsions in mice at 10 mg/kg after 60 min; type: functional; conditions: 1 h
[14] = test system: Mus musculus; test: Inhibition of pentylenetetrazole (PTZ) induced convulsions in mice at 100 mg/kg after 60 min; 8/10; type: functional
[15] = test system: Mus musculus; test: Inhibition of pentylenetetrazole (PTZ) induced convulsions in mice at 10 mg/kg after 60 min; 3/10; type: functional
[16] = test system: Mus musculus; test: Inhibition of pentylenetetrazole (PTZ) induced convulsions in mice at 4 mg/kg after 30 min; 1/10; type: functional
[17] = test system: Mus musculus; test: Inhibition of pentylenetetrazole (PTZ) induced convulsions in mice at 64 mg/kg after 30 min; 2/10; type: functional
[18] = test system: Mus musculus; test: Inhibition of pentylenetetrazole (PTZ) induced convulsions in mice at 64 mg/kg after 60 min; 2/10; type: functional
[19] = test system: Mus musculus; test: Inhibition of pentylenetetrazole (PTZ) induced convulsions in mice at 4 mg/kg after 30 min; 2/10; type: functional
[20] = test system: Mus musculus; test: Inhibition of pentylenetetrazole (PTZ) induced convulsions in mice at 64 mg/kg after 60 min; 7/10; type: functional
[21] = test system: Mus musculus; test: Inhibition of pentylenetetrazole (PTZ) induced convulsions in mice at 10 mg/kg after 60 min; 1/10; type: functional
[22] = test system: Mus musculus; test: Inhibition of pentylenetetrazole (PTZ) induced convulsions in mice at 64 mg/kg after 60 min; 10/10; type: functional
[23] = test system: Mus musculus; test: Inhibition of pentylenetetrazole (PTZ) induced convulsions in mice at 100 mg/kg after 60 min; 6/10; type: functional

Compound: CN1c2ccccc2Sc2cnc(O)c(C#N)c21
- IC50 [1]: 0.314 µM
- No. of mice protected [2]: 0
- No. of mice protected [3]: 0
- No. of mice protected [4]: 0

Compound: CN1c2ccccc2Sc2cn(C)c(=O)c(C#N)c21
- IC50 [1]: 100 µM
- No. of mice protected [2]: 0
- No. of mice protected [5]: 5

Compound: Cn1cc2c(c(C#N)c1=O)Nc1ccccc1S2
- IC50 [1]: 17 µM
- No. of mice protected [6]: 2
- No. of mice protected [2]: 0
- No. of mice protected [7]: 1

Compound: N#Cc1c(O)ncc2c1Nc1ccccc1S2
- IC50 [1]: 0.45 µM
- ED50 [8]: 62 mg/kg
- No. of mice protected [9]: 0
- No. of mice protected [2]: 0
- No. of mice protected [10]: 4
- No. of mice protected [11]: 1
- minimal effective dose [12]: 60 mg/kg

Compound: Cc1nc(O)c(C#N)c2c1Sc1ccccc1N2
- IC50 [1]: 1.7 µM
- No. of mice protected [6]: 2
- No. of mice protected [2]: 0
- No. of mice protected [7]: 1

Compound: N#Cc1c(O)ncc2c1Nc1ccccc1[S+]2[O-] (stereo unspecified)
- IC50 [1]: 4.25 µM
- ED50 [13]: 41 mg/kg
- No. of mice protected [14]: 8
- No. of mice protected [15]: 3

Compound: N#Cc1c(O)ncc2c1Nc1cc(Cl)ccc1S2(=O)=O
- IC50 [1]: 7.6 µM
- No. of mice protected [16]: 1
- No. of mice protected [17]: 2

Compound: N#Cc1c(O)ncc2c1Nc1ccccc1S2(=O)=O
- IC50 [1]: 11 µM
- No. of mice protected [16]: 1
- No. of mice protected [17]: 2
- No. of mice protected [18]: 2

Compound: N#Cc1c(O)ncc2c1Nc1ccc(N)cc1S2
- IC50 [1]: 0.91 µM
- No. of mice protected [19]: 2
- No. of mice protected [5]: 5
- No. of mice protected [20]: 7

Compound: N#Cc1c(O)ncc2c1Nc1ccc([N+](=O)[O-])cc1S2
- IC50 [1]: 0.8 µM
- No. of mice protected [6]: 2
- No. of mice protected [21]: 1
- No. of mice protected [2]: 0

Compound: N#Cc1c(O)ncc2c1Nc1ccc(Cl)cc1S2(=O)=O
- IC50 [1]: 0.634 µM
- No. of mice protected [16]: 1
- No. of mice protected [5]: 5

Compound: N#Cc1c(O)ncc2c1Nc1ccc(Cl)cc1S2
- IC50 [1]: 0.32 µM
- No. of mice protected [6]: 2

Compound: N#Cc1c(O)ncc2c1Nc1ccc(Br)cc1S2
- IC50 [1]: 8 µM
- No. of mice protected [6]: 2
- No. of mice protected [9]: 0
- No. of mice protected [2]: 0
- No. of mice protected [5]: 5

Compound: N#Cc1c(O)ncc2c1Nc1cc(Cl)ccc1S2
- IC50 [1]: 0.4 µM
- ED50 [13]: 32 mg/kg
- ED50 [8]: 26 mg/kg
- No. of mice protected [21]: 1
- No. of mice protected [22]: 10

Compound: N#Cc1c(O)ncc2c1Nc1cc(Cl)ccc1[S+]2[O-] (stereo unspecified)
- IC50 [1]: 35 µM
- No. of mice protected [23]: 6
- No. of mice protected [9]: 0
- No. of mice protected [2]: 0
- No. of mice protected [17]: 2

Compound: COc1cc2c(cc1OC)Sc1cnc(O)c(C#N)c1N2
- IC50 [1]: 100 µM
- No. of mice protected [21]: 1
- No. of mice protected [18]: 2

Compound: CNC1=Nc2ccc(Cl)cc2C(c2ccccc2)=[N+]([O-])C1 [CHLORDIAZEPOXIDE]
- IC50 [1]: 0.442 µM
- ED50 [8]: 1.25 mg/kg
